Measured values taken from ChEMBL document CHEMBL1128543, “Computer-aided design and synthesis of 5-substituted tryptamines and their pharmacology at the 5-HT1D receptor: discovery of compounds with potential anti-migraine properties” (J Med Chem, 1995).

Legend:
[1] = target: 5-hydroxytryptamine receptor 1D (Homo sapiens) (UniProt P28221); test: (§1) Intrinsic activity against 5-hydroxytryptamine 1 receptor using rabbit saphenous vein assay.; type: tissue-based; details: Oryctolagus cuniculus, target entry is the homologue from another species
5-hydroxytryptamine receptor 1D (Homo sapiens), sequence (P28221 whole entry): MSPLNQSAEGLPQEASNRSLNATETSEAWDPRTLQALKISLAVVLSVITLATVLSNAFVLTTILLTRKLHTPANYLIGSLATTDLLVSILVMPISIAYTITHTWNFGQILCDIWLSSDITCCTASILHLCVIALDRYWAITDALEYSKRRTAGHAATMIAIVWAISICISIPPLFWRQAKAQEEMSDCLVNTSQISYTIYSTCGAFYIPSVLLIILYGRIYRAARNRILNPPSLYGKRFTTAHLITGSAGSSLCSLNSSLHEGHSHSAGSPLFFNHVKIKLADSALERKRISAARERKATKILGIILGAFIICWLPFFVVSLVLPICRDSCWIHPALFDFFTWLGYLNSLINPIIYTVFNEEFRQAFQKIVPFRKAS
Outline: (§2)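 Male New Zealand White rabbit saphenous vein rings (4–5 mm) in Krebs–Henseleit at 37 °C, pH 7.4, gassed with 95% O₂:5% CO₂, under 2 g passive force. Tissues got 30 min pargyline (500 μM) and phenoxybenzamine (0.3 μM), then were washed and checked with 1 μM 5-HT. A cumulative 5-HT curve was followed 60 min later by a test agonist curve. Potency is p[A₅₀]; α is test max/5-HT max; n ≥ 3.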

[2] = species: Oryctolagus cuniculus; test: as §1; type: tissue-based; outline: as §2
[3] = species: Oryctolagus cuniculus; test: Binding affinity against 5-hydroxytryptamine 1 receptor using rabbit saphenous vein assay.; type: tissue-based; outline: as §2
[4] = species: Oryctolagus cuniculus; test: Binding affinity against 5-hydroxytryptamine 1D receptor using rabbit saphenous vein assay.; type: tissue-based; outline: as §2
[5] = species: Oryctolagus cuniculus; test: Binding affinity against 5-hydroxytryptamine 4 receptor using rabbit saphenous vein assay.; type: tissue-based
[6] = target: 5-hydroxytryptamine receptor 1B (Homo sapiens, UniProt P28222); test: Binding affinity against 5-hydroxytryptamine 1D receptor beta using rabbit saphenous vein assay.; type: tissue-based
5-hydroxytryptamine receptor 1B, sequence (P28222 whole entry): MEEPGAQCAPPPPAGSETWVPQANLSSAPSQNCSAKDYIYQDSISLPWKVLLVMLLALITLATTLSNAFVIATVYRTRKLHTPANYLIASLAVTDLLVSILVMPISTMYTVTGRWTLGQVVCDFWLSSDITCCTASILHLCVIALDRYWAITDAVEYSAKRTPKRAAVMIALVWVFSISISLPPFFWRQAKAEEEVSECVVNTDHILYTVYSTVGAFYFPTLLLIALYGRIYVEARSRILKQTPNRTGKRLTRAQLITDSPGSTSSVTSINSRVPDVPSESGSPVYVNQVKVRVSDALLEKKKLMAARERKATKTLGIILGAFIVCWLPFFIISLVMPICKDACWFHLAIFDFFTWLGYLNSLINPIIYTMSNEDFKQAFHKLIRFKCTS
Outline: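 Saphenous vein rings (4–5 mm) from male New Zealand White rabbits, in Krebs–Henseleit buffer at 37 °C, pH 7.4, gassed 95% O2/5% CO2, 2 g passive force. Pretreated with pargyline (500 μM) and phenoxybenzamine (0.3 μM) for 30 min, then washed. A cumulative 5-HT curve was followed after 60 min by a curve to the test agonist. p[A50] and α relative to 5-HT maximum were derived; mean of n ≥ 3.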

[7] = target: 5-hydroxytryptamine receptor 1D (Homo sapiens) (UniProt P28221); test: The compound was tested for intrinsic activity against 5-HT1D receptor; details: Oryctolagus cuniculus
Outline: (§3)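 Rabbit saphenous vein rings (male New Zealand White; 4–5 mm) mounted on tungsten wires in Krebs–Henseleit buffer, pH 7.4, 37 °C, gassed with 95% O2/5% CO2, at 2 g passive force. Pretreated for 30 min with pargyline (500 μM) and phenoxybenzamine (0.3 μM), then washed. Cumulative 5-HT curve, then after 60 min a test agonist curve. Potency is p[A50]; α is test maximum/5-HT maximum; n ≥ 3.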

[8] = target: 5-hydroxytryptamine receptor 1D (Homo sapiens) (UniProt P28221); test: The compound was tested for binding affinity against 5-HT1D receptor; details: Oryctolagus cuniculus; outline: as §3
[9] = target: Serotonin 3 (5-HT3) receptor (Homo sapiens) (UniProt P46098+A5X5Y0+O95264+Q70Z44+Q8WXA8); test: Binding affinity against 5-hydroxytryptamine 3 receptor […]; type: cell-based; details: Oryctolagus cuniculus
[10] = target: Adrenergic receptor alpha-1 (Homo sapiens) (UniProt P35348+P25100+P35368); test: Binding affinity against Alpha-1 adrenergic receptor using rabbit saphenous vein assay.; type: tissue-based; details: Oryctolagus cuniculus, target entry is the homologue from another species
[11] = target: Beta-2 adrenergic receptor (Canis lupus familiaris) (UniProt P54833); test: Binding affinity towards Beta adrenergic receptor
Beta-2 adrenergic receptor (Canis lupus familiaris), sequence (P54833 whole entry, looked up): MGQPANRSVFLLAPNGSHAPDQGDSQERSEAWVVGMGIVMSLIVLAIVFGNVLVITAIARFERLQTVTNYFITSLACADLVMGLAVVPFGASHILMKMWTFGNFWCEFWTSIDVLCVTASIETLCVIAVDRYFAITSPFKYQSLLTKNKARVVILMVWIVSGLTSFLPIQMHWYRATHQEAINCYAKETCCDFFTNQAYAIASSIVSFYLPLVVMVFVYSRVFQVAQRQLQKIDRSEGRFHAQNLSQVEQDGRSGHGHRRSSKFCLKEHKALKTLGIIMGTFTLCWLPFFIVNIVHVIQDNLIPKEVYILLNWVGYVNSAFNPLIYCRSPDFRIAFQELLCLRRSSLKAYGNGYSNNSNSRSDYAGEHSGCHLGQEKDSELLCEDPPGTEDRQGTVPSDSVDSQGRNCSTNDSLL

[12] = target: D(2) dopamine receptor (Homo sapiens) (UniProt P14416); test: Binding affinity against Dopamine receptor D2 using rabbit saphenous vein assay.; type: tissue-based; details: Oryctolagus cuniculus, target entry is the homologue from another species
D(2) dopamine receptor (Homo sapiens), sequence (P14416 whole entry): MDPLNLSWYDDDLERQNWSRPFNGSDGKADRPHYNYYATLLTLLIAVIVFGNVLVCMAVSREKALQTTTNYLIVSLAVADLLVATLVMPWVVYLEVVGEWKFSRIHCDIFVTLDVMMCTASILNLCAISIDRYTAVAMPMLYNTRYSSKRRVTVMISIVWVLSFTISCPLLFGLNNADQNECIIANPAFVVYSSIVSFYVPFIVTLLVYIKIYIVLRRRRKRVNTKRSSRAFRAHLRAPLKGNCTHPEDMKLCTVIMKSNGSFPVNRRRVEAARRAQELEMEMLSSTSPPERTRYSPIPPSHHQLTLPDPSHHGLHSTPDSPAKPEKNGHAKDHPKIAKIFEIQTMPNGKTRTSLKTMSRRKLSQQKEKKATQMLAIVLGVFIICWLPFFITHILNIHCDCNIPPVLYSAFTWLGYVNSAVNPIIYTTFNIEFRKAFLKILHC

[13] = target: D(1A) dopamine receptor (Rattus norvegicus, UniProt P18901); test: Binding affinity against dopamine receptor D1 in rat striatum using [3H]SCH-23390 as radioligand; type: tissue-based
D(1A) dopamine receptor, sequence (P18901 whole entry): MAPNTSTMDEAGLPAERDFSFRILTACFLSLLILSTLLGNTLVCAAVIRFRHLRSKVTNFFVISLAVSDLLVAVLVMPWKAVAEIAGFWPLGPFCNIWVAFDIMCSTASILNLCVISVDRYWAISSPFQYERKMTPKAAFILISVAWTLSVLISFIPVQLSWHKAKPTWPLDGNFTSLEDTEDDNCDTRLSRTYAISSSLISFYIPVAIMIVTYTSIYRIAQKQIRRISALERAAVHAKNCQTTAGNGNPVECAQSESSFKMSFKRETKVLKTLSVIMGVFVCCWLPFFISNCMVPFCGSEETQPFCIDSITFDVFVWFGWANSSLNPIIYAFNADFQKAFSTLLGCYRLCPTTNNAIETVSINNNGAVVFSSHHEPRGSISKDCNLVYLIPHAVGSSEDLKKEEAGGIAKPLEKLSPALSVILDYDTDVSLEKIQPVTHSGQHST
Outline: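 Displacement of [³H]SCH23390 (0.3 nM, about K_D) from rat striatum homogenate, with test compounds run in duplicate over a wide range. Incubation was 30 min at 27 °C in 50 mM Tris-HCl with 5 mM CaCl₂, 0.1% w/v ascorbate and 10 mM pargyline. Assays were filtered and washed with ice-cold buffer, and bound label was counted by scintillation. Results are pK_i or pIC₅₀, n ≥ 3.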

[14] = target: D(1A) dopamine receptor (Homo sapiens) (UniProt P21728); test: Binding affinity was evaluated by Dopamine receptor D1 agonism in the calf striatum by displacing SCH 23390; type: tissue-based; details: Oryctolagus cuniculus
D(1A) dopamine receptor (Homo sapiens), sequence (P21728 whole entry): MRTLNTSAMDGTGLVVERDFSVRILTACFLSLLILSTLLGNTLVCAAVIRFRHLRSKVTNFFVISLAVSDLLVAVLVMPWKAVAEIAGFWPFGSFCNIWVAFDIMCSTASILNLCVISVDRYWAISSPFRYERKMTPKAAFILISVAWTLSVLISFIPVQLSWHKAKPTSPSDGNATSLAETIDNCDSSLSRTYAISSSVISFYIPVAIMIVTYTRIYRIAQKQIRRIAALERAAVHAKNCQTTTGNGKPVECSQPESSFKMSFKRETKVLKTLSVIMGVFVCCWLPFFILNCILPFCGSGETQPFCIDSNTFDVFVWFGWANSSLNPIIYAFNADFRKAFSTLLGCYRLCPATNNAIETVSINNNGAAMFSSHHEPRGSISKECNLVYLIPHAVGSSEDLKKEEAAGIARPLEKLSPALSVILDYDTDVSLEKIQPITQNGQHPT

[15] = target: D(2) dopamine receptor (Rattus norvegicus, UniProt P61169); test: Binding affinity against Dopamine receptor D2 in rat striatum using [3H]-spiperone as radioligand; type: tissue-based
D(2) dopamine receptor, sequence (P61169 whole entry): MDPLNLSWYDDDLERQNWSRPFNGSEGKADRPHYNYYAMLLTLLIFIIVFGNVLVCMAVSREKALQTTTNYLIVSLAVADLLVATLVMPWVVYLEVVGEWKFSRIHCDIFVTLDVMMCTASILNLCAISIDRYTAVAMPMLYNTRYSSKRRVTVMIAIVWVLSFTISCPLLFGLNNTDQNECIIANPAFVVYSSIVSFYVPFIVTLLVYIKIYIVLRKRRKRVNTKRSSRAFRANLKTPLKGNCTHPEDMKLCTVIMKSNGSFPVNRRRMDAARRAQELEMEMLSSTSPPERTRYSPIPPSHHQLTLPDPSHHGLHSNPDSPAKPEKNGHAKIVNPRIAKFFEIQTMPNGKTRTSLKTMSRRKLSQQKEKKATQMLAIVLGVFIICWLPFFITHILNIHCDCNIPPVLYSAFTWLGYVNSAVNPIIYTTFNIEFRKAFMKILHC
Outline: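 Incubation was 30 min at 27 °C in Tris-HCl 50 mM/CaCl₂ 5 mM/0.1% ascorbate/10 mM pargyline buffer. Bound and free label were separated by filtration and counted by liquid scintillation. pK_i or pIC₅₀ is the mean of n ≥ 3.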

[16] = target: Histamine H1 receptor (Homo sapiens) (UniProt P35367); test: Binding affinity against H1 receptor using rabbit saphenous vein assay.; type: tissue-based; details: Oryctolagus cuniculus, target entry is the homologue from another species
Histamine H1 receptor (Homo sapiens), sequence (P35367 whole entry): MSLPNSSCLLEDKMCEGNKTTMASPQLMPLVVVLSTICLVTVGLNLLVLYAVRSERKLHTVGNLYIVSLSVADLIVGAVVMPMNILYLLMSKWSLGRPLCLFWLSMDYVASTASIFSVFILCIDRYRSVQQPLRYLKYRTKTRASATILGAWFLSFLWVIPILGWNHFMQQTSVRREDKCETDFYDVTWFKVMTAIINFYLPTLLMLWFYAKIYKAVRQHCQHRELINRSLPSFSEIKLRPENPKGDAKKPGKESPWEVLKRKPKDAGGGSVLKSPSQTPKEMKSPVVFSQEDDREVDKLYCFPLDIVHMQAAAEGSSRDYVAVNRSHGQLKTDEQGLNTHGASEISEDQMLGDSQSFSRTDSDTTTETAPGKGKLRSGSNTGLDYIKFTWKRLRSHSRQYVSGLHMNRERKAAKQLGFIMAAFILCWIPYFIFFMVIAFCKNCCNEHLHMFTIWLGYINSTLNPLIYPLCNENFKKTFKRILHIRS

[17] = target: Histamine H2 receptor (Homo sapiens) (UniProt P25021); test: Binding affinity against H2 receptor using rabbit saphenous vein assay.; type: tissue-based; details: Oryctolagus cuniculus, target entry is the homologue from another species
Histamine H2 receptor (Homo sapiens), sequence (P25021 whole entry): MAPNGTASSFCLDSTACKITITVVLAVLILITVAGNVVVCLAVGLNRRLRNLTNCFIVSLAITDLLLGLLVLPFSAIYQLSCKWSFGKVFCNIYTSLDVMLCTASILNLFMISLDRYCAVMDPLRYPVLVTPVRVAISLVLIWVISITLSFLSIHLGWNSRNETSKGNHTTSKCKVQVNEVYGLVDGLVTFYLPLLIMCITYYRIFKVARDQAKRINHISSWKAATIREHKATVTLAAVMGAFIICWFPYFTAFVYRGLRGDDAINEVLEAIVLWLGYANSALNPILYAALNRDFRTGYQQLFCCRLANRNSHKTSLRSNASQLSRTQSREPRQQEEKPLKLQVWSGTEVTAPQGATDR

[18] = target: T1, Muscarinic acetylcholine receptor M2 (Homo sapiens) (UniProt P08172); test: Binding affinity against Muscarinic acetylcholine receptor M2 using rabbit saphenous vein assay.; type: tissue-based; details: Oryctolagus cuniculus, target entry is the homologue from another species
T1 sequence (whole entry): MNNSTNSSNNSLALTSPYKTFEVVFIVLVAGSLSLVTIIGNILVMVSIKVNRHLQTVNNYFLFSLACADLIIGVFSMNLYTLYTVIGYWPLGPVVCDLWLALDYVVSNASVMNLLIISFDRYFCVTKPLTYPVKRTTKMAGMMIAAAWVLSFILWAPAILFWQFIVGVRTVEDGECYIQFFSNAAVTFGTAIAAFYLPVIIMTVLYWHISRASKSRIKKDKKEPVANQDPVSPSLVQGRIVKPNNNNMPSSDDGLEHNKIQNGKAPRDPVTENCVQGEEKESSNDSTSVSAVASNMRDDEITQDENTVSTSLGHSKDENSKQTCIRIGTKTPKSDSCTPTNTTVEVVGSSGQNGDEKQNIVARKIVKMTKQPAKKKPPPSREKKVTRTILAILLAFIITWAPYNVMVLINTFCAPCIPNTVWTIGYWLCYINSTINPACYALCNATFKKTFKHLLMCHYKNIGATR

[19] = target: Muscarinic acetylcholine receptor M3 (Homo sapiens) (UniProt P20309); test: Binding affinity against Muscarinic acetylcholine receptor M3 using rabbit saphenous vein assay.; type: tissue-based; details: Oryctolagus cuniculus, target entry is the homologue from another species
Muscarinic acetylcholine receptor M3 (Homo sapiens), sequence (P20309 whole entry, looked up): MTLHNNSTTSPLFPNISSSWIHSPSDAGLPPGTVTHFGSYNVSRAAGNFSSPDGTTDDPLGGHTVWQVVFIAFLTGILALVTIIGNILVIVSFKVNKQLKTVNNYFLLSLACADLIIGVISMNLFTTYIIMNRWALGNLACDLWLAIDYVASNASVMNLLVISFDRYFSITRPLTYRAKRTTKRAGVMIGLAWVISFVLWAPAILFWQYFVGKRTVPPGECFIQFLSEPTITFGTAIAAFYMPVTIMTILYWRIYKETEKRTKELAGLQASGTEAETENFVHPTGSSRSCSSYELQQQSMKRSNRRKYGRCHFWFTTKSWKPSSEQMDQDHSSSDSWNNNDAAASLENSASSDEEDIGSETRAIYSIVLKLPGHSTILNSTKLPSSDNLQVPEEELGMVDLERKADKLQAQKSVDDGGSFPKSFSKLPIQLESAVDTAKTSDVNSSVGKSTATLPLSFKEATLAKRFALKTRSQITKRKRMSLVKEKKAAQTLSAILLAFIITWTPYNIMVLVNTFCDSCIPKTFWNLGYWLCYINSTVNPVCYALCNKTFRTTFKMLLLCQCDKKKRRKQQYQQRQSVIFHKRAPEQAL

[20] = target: Adrenergic receptor alpha-2 (Homo sapiens) (UniProt P08913+P18825+P18089); details: Oryctolagus cuniculus; Saphenous vein

- p[A50] [1]: 8.7
- Intrinsic activity [2]: 0.77
- p[A50] [3]: 6.8
- p[A50] [4]: < 4.5
- p[A50] [5]: 5.3
- Kd [6]: 1.5 nM
- Intrinsic activity [7]: 0.77
- p[A50] [8]: 6.8
- p[A50] [9]: < 4.5
- p[A50] [10]: < 4
- p[A50] [11]: < 4
- p[A50] [12]: < 4
- Kd [13]: 0.3 nM
- p[A50] [14]: < 4
- Kd [15]: 0.04 nM
- p[A50] [16]: 5.5
- p[A50] [17]: < 4.5
- p[A50] [18]: < 4.5
- p[A50] [19]: < 4.5
- p[A50] [20]: 4.1
Compound: CN(C)CCc1c[nH]c2ccc(C[C@H]3COC(=O)N3)cc12 [ZOLMITRIPTAN]
